Screening data deposited in PubChem BioAssay by several laboratories.
In the library only some 5.1% were active in any assay of this set; here they are far more common.
STAT3 inh: inhibitors of IL-6 induced STAT3 signaling | U3A cells, IL-6 STAT3-luciferase reporter, luminescence; host cell line lacks STAT1 | inhibition, % at 5.5 µM | AID 862 | actives 0.89% (n = 190,000);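 active = inhibition above the mean inhibition across all screened compounds plus 3 SD, cut at about 44% in these data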
STAT1 act: STAT1 signaling activation; NIH 3T3 STAT1-luciferase reporter, IFN-gamma, luminescence; 100% = IFN-gamma alone, no compound; activation (% of control), % at 5.5 µM; actives 2.6% (n = 200,000); AID 932;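 active = activation above the screen-wide mean activation plus 3 SD, cut at about 130% in these data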
STAT1 blocker: STAT1 signaling inhibition; NIH 3T3 STAT1-luciferase reporter, IFN-gamma, luminescence; inhibition, % at 5.5 µM; actives 0.35% (n = 200,000);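 active = inhibition above a set limit, the mean inhibition across all tested compounds plus 3 SD, cut at about 34% in these data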
APP 5'UTR act: activates APP 5'UTR luciferase reporter. activation, % at 2 µM. SH-SY5Y APP 5'UTR luciferase reporter, luminescence; zero percent = DMSO vehicle wells. actives 1% (n = 190,000);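 active = activation above a set limit, based on mean plus 3 SD of controls, cut at about 140% in these data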
NF-kB neuron act: NF-kB expression increase, human neuronal cells | NF-kB reporter expression; active compounds read high | fold change at 12.5 µM | actives 1.6% (n = 190,000) | AID 1239; in the data active = fold change above about 3.3
STAT3 activator: STAT3 signaling activation; U3A cells, IL-6 STAT3-luciferase reporter, luminescence; 100% = signal with IL-6 EC80 alone; activation (% of control), % at 5.6 µM; actives 0.91% (n = 190,000); AID 871;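 active = activation above the screen-wide mean of compound activation plus 3 SD, cut at about 130% in these data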
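Material: STAT3-luciferase reporter U3A cells; Probe or stimulus: IL-6 (33 ng/mL); Incubation: compound pre-incubation 1 h before IL-6, then 6 h stimulation at 37 °C; Technique: luminescence from STAT3-driven luciferase reporter; Evaluation: % activation versus median of IL-6-stimulated wells; Controls: IL-6-only high control.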
Each line names hits and unclear results; the compound was inactive in the other large screens.

O=c1[nH]c(N/N=C\c2ccc3c(c2)OCO3)nc2ccccc12	STAT1 act 140, APP 5'UTR act 205, NF-kB neuron act 4.4
O=C(CCCOc1ccccc1)Nc1nccs1	none
COc1nc(-c2ccccc2)ccc1-c1noc(-c2cccs2)n1	none (no result: NF-kB neuron act)
COc1ccc(C(=O)C[n+]2cn(C(F)F)c3ccccc32)c(F)c1	STAT1 act 129.7
Cc1ccc(C2=NN=C(NC(=O)C(F)(F)F)SC2)cc1	NF-kB neuron act 4.28
Cc1nnc(SCc2cc(=O)[nH]c(Nc3nc(C)c4ccccc4n3)n2)s1	none (no result: NF-kB neuron act)
Cc1cc(C)nc(-n2nc(C)c(Sc3ccc(F)cc3)c2N)n1	STAT1 act 131, APP 5'UTR act 165
CCC1CCCCN1CCCNC(=O)c1cc2c(=O)[nH]c3ccccc3c2n1C (configuration not stated)	none (no result: NF-kB neuron act)
CCOC1OC(=O)C(Cl)=C1Nc1ccc(C)cc1C (configuration not stated)	none
Cc1nonc1OCCCNc1ccc([N+](=O)[O-])cc1Cl	none
O=C(NCCCn1ccnc1)c1ccc(N2CCCCC2)c([N+](=O)[O-])c1	none
CCCCN1C(=O)C(=O)N(CC(=O)Nc2cc(OCC)c(N3CCOCC3)cc2OCC)C1=O	none (no result: NF-kB neuron act)
O=C(/C=C/c1ccccc1)OCc1cncs1	STAT1 act 129
CCc1cc(C(=O)NNC(=S)NCc2ccccc2)cs1	none
COc1ccc(/C=C/C2=NN(C)C(=O)CC2)cc1	APP 5'UTR act 149, NF-kB neuron act 3.4
COC(=O)CSc1nc2ccccc2o1	none
CCn1cc(-c2cc(C(=O)O)c3ccccc3n2)c(C)n1	none
CC(=NC1CCCC1)c1c(C)[nH]n(-c2nc3ccccc3s2)c1=O	STAT1 act 142
O=C(CSc1nc2ccccc2c(=O)n1-c1ccc(F)cc1F)c1c[nH]c2ccccc12	none
Cc1cccc(NC(=O)c2onc3c2CCCC3)c1C	STAT1 act 140.4
COc1cccc(-c2nc(=S)c3c(o2)CCCC3)c1	STAT1 act 144, APP 5'UTR act 170
Cc1nn(CC(=O)Nc2nnc(C(C)C)s2)c(=O)c2ccccc12	none
O=C(Nc1cccc(C(F)(F)F)c1)c1ccco1	none
COc1ccc(/C=C2\CCc3ccccc3C2=O)cc1OC	NF-kB neuron act 3.61
Cc1ccc(NC(=S)c2ccccc2)cc1	STAT1 act 139.2
COC(=O)c1c(NC(=O)C2CC2)sc(C(=O)Nc2ccccc2)c1C	none
c1ccc(-c2csc3ncnc(NCCCN4CCOCC4)c23)cc1	none
C[C@H](NC(N)=O)C(=O)Nc1ccc(OCc2ccccc2)cc1	STAT1 act 131.6
COc1ccccc1NC(=O)c1ccc(Cl)c(S(=O)(=O)N2CCOCC2)c1	none
COc1cccc(NC(=S)NCc2cccs2)c1	none
N/C(=N\OC(=O)c1cccc(Br)c1)c1ccncc1	none (no result: NF-kB neuron act)
Cc1ccc(C)c(NC(=S)Nc2cccnc2)c1	none
COCC(C)NC(=O)c1cc(-c2ccc(O)cc2)on1 (configuration not stated)	none
O=C(Nc1ccc(N2CCN(C(=O)c3ccc(Cl)cc3)CC2)cc1)c1ccc([N+](=O)[O-])o1	STAT1 act 139
O=C(c1cc2ccccc2o1)N1CCCC1	none
COCCNc1cc(C)nc2cc(-c3ccc(C)cc3)nn12	none
O=C(NC(=S)Nc1ccc(Br)cn1)c1cccs1	STAT1 act 204, APP 5'UTR act 195, NF-kB neuron act 4, STAT3 activator 168
O=C(NCCC1=CCCCC1)Nc1ccc2nsnc2c1	STAT1 act 133, APP 5'UTR act 165, NF-kB neuron act 6.4
Fc1ccc2[nH]c3c(N4CCN(c5ccccc5)CC4)ncnc3c2c1	none
Clc1ccc(Br)cc1-c1nc(-c2ccncc2)no1	STAT1 act 137.0
CC(C)(C)c1cc(C(=O)N2CCc3ccccc32)ccn1	none
Cc1ccc(C2SCCN2C(=O)c2ccc([N+](=O)[O-])cc2)cc1 (configuration not stated)	none
C#CC1(NC(=O)NCCCC)CCCCC1	none
Cc1ccc(Nc2nc(-c3sc(NC(=O)c4ccco4)nc3C)cs2)cc1	STAT3 activator 135.3
Cc1ccc(-c2nc3ccccc3[nH]2)s1	NF-kB neuron act 5.5
COC(=O)c1ccc(NC(C)=O)cc1O	none
Cc1ccc(C)c(N2CCN(C(=O)CN3C(=S)NC(C)(C)CC3C)CC2)c1 (configuration not stated)	none
O=C(Cc1cccs1)Nc1ccc(-c2nc3ccccc3[nH]2)cc1	STAT1 act 145, APP 5'UTR act 152
CCCN=Cc1sc2ccc(OCC)cc2c1O	STAT1 act 129.8
O=C(Oc1ccc(Br)cc1C(=O)/C=C/c1ccccc1F)c1ccco1	STAT3 activator 140.3 (no result: NF-kB neuron act)
Cc1ccc(/C=C/c2nc3ccccc3s2)s1	STAT3 inh 70, STAT1 blocker 44
Cc1ccc(C2=NNC3(CCOC(C)(C)C3)S2)cc1 (configuration not stated)	APP 5'UTR act 177.9
CC(=O)Nc1cc(-c2ccc(Cl)cc2)[nH]n1	STAT1 act 144
CC(C)=CC(=O)Nc1ccc(S(=O)(=O)Nc2ccccn2)cc1	none
CC(=O)c1sc(N/N=C2\CC3CC2C(C)C3(C)C)nc1C (configuration not stated)	STAT1 act 131
O=C1c2ccccc2C(=O)c2cc(NC(=O)C3CC3)ccc21	STAT1 act 130, APP 5'UTR act 139, NF-kB neuron act 4.5
COc1cc(OC)cc(C(=O)N[C@H](C(=O)OCC(=O)N2CCc3ccccc32)C(C)C)c1	none
Nc1nc2ccccc2n1C(=O)c1ccco1	STAT1 act 139
Cc1csc2ncc(C(=O)Nc3ccccc3Cl)c(=O)n12	STAT1 act 131 (no result: STAT3 inh, STAT3 activator)
O=[N+]([O-])c1ccc(/C=C2\CCC(C3=CCCC3)=C2N2CCOCC2)cc1	none
O=C(Oc1cccc(-c2cnc3ccccc3n2)c1)c1ccco1	NF-kB neuron act 3.5
CCCc1c(C)c2ccc(OCC(C)=O)cc2oc1=O	STAT1 act 131
CN(C)c1ccc(N=Cc2nc(-c3ccccc3)oc2OC(=O)c2cccc(Cl)c2)cc1	STAT1 act 128.8, NF-kB neuron act 3.43
CC(C)CC1(C)NC(=O)N(CC(=O)Nc2cccc(S(=O)(=O)N(C)c3ccccc3)c2)C1=O (configuration not stated)	none
COc1cc(C(=O)Nc2ccc(N(C)C)cc2)c([N+](=O)[O-])cc1OC	STAT1 act 145.8 (no result: NF-kB neuron act)
N/C(=N\OC(=O)COc1ccc2ccccc2c1Br)c1ccncc1	none
CC(=O)c1cnc(Nc2cccc(Cl)c2Cl)s1	STAT1 act 136
CSc1nnc2c(n1)[nH]c1c(C)cccc12	none
COC1=C(Nc2ccccc2)C(=O)c2ccccc2C1=O	STAT3 activator 134
